Laboratory results: ChEMBL document CHEMBL4665801, “Pyrazole-Based Lactate Dehydrogenase Inhibitors with Optimized Cell Activity and Pharmacokinetic Properties” (J Med Chem, 2020)
Active and inactive are the calls of the source.

Tests used:
[1] = Cmax in CD-1 mouse at 50 mg/kg, po and measured up to 24 hrs by LC/MS-MS analysis; assay type: ADME, organism-based; parameters: route oral, dose 50 mg/kg, time <=24; conditions: in vivo
Procedure, shortened: (§1)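 Male CD1 mice, about 6–8 weeks old and 20–30 g, were dosed PO at 40 or 50 mg/kg in 0.1 M NaOH in PBS, pH 7–8.5, prepared the same day. Three mice per cohort. Dorsal metatarsal vein blood was collected into heparin at 15, 30 min and 1, 2, 4, 8, 12, 24 h. Plasma was spun at 4 °C, frozen at –75 °C and quantified by LC–MS/MS.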

[2] = Cmax in CD-1 mouse at 10 mg/kg, iv and measured up to 24 hrs by LC/MS-MS analysis; assay type: ADME, organism-based; parameters: route intravenous, dose 10 mg/kg, time <=24; conditions: in vivo
Procedure, shortened: (§2)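 Male CD1 mice, about 6–8 weeks old and 20–30 g, received 10 mg/kg IV in 0.1 M NaOH in PBS adjusted to pH 7–8.5, made fresh on the day of dosing. Three mice per cohort. Blood was taken from the dorsal metatarsal vein at 5, 15, 30 min and 1, 2, 4, 8, 12, 24 h into heparin tubes. Plasma was spun at 4 °C, stored at –75 °C and analysed by LC–MS/MS. For IV dosing Cmax = C0.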

Sus scrofa = species: Sus scrofa; experiment: Inhibition of porcine heart MDH using malic acid as substrate preincubated for 10 mins followed by substrate addition and measured after 5 mins by resazurin based fluorescence based assay; conditions: time 15.0 min
[3] = target: T1, L-lactate dehydrogenase A chain (Homo sapiens, UniProt P00338); experiment: Inhibition of LDHA in human A673 cells assessed as decrease in lactate production incubated for 2 hrs by lactate oxidase-coupled fluorescence based assay; assay type: cell-based
[4] = Terminal half life in CD-1 mouse at 50 mg/kg, po and measured up to 24 hrs by LC/MS-MS analysis; assay type: ADME, organism-based; conditions: in vivo
Procedure, shortened: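 Male CD1 mice, about 6–8 weeks old and 20–30 g, were dosed PO at 40 or 50 mg/kg in 0.1 M NaOH in PBS, pH 7–8.5, prepared the same day. Three mice per cohort. Plasma was spun at 4 °C, frozen at –75 °C and quantified by LC–MS/MS.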

A673 = experiment: Cytotoxicity against human A673 cells assessed as reduction in cell viability after 48 hrs by CellTiter-Glo assay; assay type: functional, cell-based; conditions: A673, 48 h
[5] = target: T1, L-lactate dehydrogenase A chain; experiment: Inhibition of recombinant human LDHA using sodium pyruvate as substrate preincubated for 5 mins followed by diaphorase/resazurin addition and measured after 20 mins by fluorescence based assay
[6] = AUClast in CD-1 mouse at 10 mg/kg, iv and measured up to 24 hrs by LC/MS-MS analysis; assay type: ADME, organism-based; parameters: route intravenous, dose 10 mg/kg, time <=24; conditions: in vivo; procedure, shortened: as §2
[7] = target: L-lactate dehydrogenase B chain (Homo sapiens) (UniProt P07195); experiment: Inhibition of recombinant human LDHB using sodium pyruvate as substrate preincubated for 5 mins followed by diaphorase/resazurin addition and measured after 20 mins by fluorescence based assay
Chain of L-lactate dehydrogenase B chain (Homo sapiens) (P07195 2-334 limits assumed): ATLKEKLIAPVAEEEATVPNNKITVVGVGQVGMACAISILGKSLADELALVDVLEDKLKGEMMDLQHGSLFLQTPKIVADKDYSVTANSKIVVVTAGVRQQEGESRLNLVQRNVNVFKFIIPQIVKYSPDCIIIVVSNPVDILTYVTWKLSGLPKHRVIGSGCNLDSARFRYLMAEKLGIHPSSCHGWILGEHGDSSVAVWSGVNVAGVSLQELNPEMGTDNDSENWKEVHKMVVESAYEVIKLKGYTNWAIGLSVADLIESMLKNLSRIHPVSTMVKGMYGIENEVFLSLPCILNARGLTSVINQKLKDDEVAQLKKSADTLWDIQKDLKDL

[8] = target: T1, L-lactate dehydrogenase A chain; experiment: Inhibition of LDHA in human MIA PaCa-2 cells assessed as decrease in lactate production incubated for 2 hrs by lactate oxidase-coupled fluorescence based assay; assay type: cell-based
[9] = AUClast in CD-1 mouse at 50 mg/kg, po and measured up to 24 hrs by LC/MS-MS analysis; assay type: ADME, organism-based; parameters: route oral, dose 50 mg/kg, time <=24; conditions: in vivo; procedure, shortened: as §1
[10] = Volume of distribution at steady state in CD-1 mouse at 10 mg/kg, iv and measured up to 24 hrs by LC/MS-MS analysis; assay type: ADME, organism-based; conditions: in vivo; procedure, shortened: as §2
[11] = target: T1, L-lactate dehydrogenase A chain; experiment: Inhibition of GS[HiBiT]GS-tagged LDHA (unknown origin) expressed in HEK-293T cells measured after 1 hr by […]; assay type: cell-based
Procedure, shortened: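 HEK293T cells were transiently transfected for 24 h with CMV-driven LDHA carrying a C-terminal GS[HiBiT]GS tag, then reseeded at 2500 cells/well in DPBS with Ca/Mg and 1 g/L glucose. […] Cells were lysed with NP40, and 11S (100 nM final) plus furimazine was added.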

MIA PaCa-2 = experiment: Cytotoxicity against human MIA PaCa-2 cells assessed as reduction in cell viability after 48 hrs by CellTiter-Glo assay; assay type: functional, cell-based; conditions: MIA PaCa-2, 48 h
Mus musculus [12] = experiment: In vivo inhibition of LDH in human A673 cells xenografted athymic nude CrTac:NCr-Foxn1nu mouse assessed as reduction in tumor LDH activity at 50 mg/kg, iv after 1 hr by NADH-based UV-VIS spectrometric method relative to control; assay type: functional, organism-based
Procedure, shortened: (§3)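 Female athymic nude mice carried SQ A673 flank xenografts (2 million cells) and received a single IV dose of 50 mg/kg in PBS-based vehicle. Four mice per time point were sacrificed at 1, 3, 6 and 24 h. Frozen tumor (10–50 mg) was pulverized and lysed in PBS pH 7.4 with 0.1% Triton X-100 on ice for 1 h. Cleared lysate (10–20 μg) was assayed with 10 mM pyruvate and 0.3 mM final NADH, reading NADH oxidation at 340 nm at 37 °C.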

[13] = Terminal half life in CD-1 mouse at 10 mg/kg, iv and measured up to 24 hrs by LC/MS-MS analysis; assay type: ADME, organism-based; conditions: in vivo; procedure, shortened: as §2
[14] = Oral bioavailability in CD-1 mouse at 50 mg/kg and measured up to 24 hrs by LC/MS-MS analysis; assay type: ADME, organism-based; conditions: in vivo; procedure, shortened: as §1
Mus musculus [15] = experiment: In vivo inhibition of LDH in human A673 cells xenografted athymic nude CrTac:NCr-Foxn1nu mouse assessed as reduction in tumor LDH activity at 50 mg/kg, iv after 6 hrs by UV-VIS spectrometric method relative to control; assay type: functional; procedure, shortened: as §3

Structure (SMILES) | Cmax [1] | Cmax [2] | inhibition (Sus scrofa) | IC50 [3] | beta t1/2 [4] | IC50 (A673) | IC50 [5] | AUClast [6] | inhibition [7] | IC50 [8] | AUClast [9] | Vdss [10] | IC50 [11] | IC50 (MIA PaCa-2) | inhibition (Mus musculus [12]) | beta t1/2 [13] | F [14] | inhibition (Mus musculus [15])
Cc1ccc(C#Cc2cc(-c3nn(-c4nc(C(=O)O)cs4)c(CCC4CC4)c3Cc3ccc(S(N)(=O)=O)c(F)c3)ccc2F)s1 | 4.73 µg/mL | 35300 ng/mL | inactive | 390 nM | 3.2 h | 218 nM | 202 nM | 6.65 µg·h/mL | Active | 197 nM | 12.24 µg·h/mL | 2.5 L/kg | 200 nM | 226 nM | Active | 6.5 h | 37% | Active
NS(=O)(=O)c1ccc(Cc2c(-c3cccc(-c4ccccc4)c3)nn(-c3nc(C(=O)O)cs3)c2CC2CC2)cc1 |  |  |  |  |  |  |  |  |  |  |  |  |  |  |  | 0.85 h |  | 
NS(=O)(=O)c1ccc(Cc2c(-c3ccc(F)c(/C=C/C4CCCC4)c3)nn(-c3nc(C(=O)O)cs3)c2CC2CC2)cc1F | 1.2 µg/mL | 6440 ng/mL | inactive | 371 nM | 3.1 h | 488 nM | 74 nM | 2.81 µg·h/mL | Active | 149 nM | 9.22 µg·h/mL | 13.3 L/kg | 108 nM | 454 nM | Active | 5.5 h | 83% | Active
CCCC#Cc1cc(-c2nn(-c3nc(C(=O)O)cs3)c(CC3CC3)c2Cc2ccc(S(N)(=O)=O)c(F)c2)ccc1F |  |  | inactive | 420 nM |  | 833 nM | 24 nM |  | Active | 361 nM |  |  | 106 nM | 746 nM | Active |  |  | Active
Cc1ncc(C#Cc2cc(-c3nn(-c4nc(C(=O)O)cs4)c(CC4CC4)c3Cc3ccc(S(N)(=O)=O)c(F)c3)ccc2F)s1 | 1.82 µg/mL | 5500 ng/mL | inactive | 937 nM | 3.2 h | 569 nM | 33 nM | 1.82 µg·h/mL | Active | 867 nM | 3.44 µg·h/mL | 13.9 L/kg |  | 488 nM |  | 5.75 h | 38% | 
Cc1ccc(C#Cc2cc(-c3nn(-c4nc(C(=O)O)cs4)c(CC4CC4)c3Cc3ccc(S(N)(=O)=O)c(F)c3)ccc2F)o1 | 1.26 µg/mL | 4770 ng/mL | inactive | 544 nM | 10.7 h |  | 47 nM | 2.32 µg·h/mL | Active | 547 nM | 13.52 µg·h/mL | 10.3 L/kg | 79 nM |  |  | 5.1 h | 106% | 
Cc1ccc(C#Cc2cccc(-c3nn(-c4nc(C(=O)O)cs4)c(CCC4CC4)c3Cc3ccc(S(N)(=O)=O)c(F)c3)c2)s1 | 6.85 µg/mL | 58200 ng/mL | inactive | 174 nM | 3.7 h | 187 nM | 117 nM | 9.6 µg·h/mL | Active | 172 nM | 20.03 µg·h/mL | 1.47 L/kg | 152 nM |  |  | 5.8 h | 42% | 
C/C=C/c1cc(-c2nn(-c3nc(C(=O)O)cs3)c(CC3CC3)c2Cc2ccc(S(N)(=O)=O)c(F)c2)ccc1F |  |  | inactive | 405 nM |  | 614 nM | 11 nM |  | Active | 321 nM |  |  | 126 nM | 528 nM | Active |  |  | Active
Cc1cnc(C#Cc2cc(-c3nn(-c4nc(C(=O)O)cs4)c(CC4CC4)c3Cc3ccc(S(N)(=O)=O)c(F)c3)ccc2F)s1 | 2.03 µg/mL | 3320 ng/mL | inactive | 1320 nM | 3.54 h | 803 nM | 52 nM | 1.36 µg·h/mL | Active | 1600 nM | 2.65 µg·h/mL | 17.9 L/kg | 170 nM | 909 nM | Active | 4.9 h | 39% | Active
Cc1ccc(C#Cc2cccc(-c3nn(-c4nc(C(=O)O)cs4)c(CC4CC4)c3Cc3ccc(S(N)(=O)=O)c(F)c3)c2)o1 | 2.28 µg/mL | 4570 ng/mL | inactive | 450 nM | 3.7 h | 285 nM | 36 nM | 2.28 µg·h/mL | Active | 432 nM | 10.17 µg·h/mL | 12.5 L/kg | 168 nM | 296 nM |  | 5 h | 89% | 
